Results on 14 compounds are retold here after PubChem BioAssay.

The source made the active and inactive calls.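 The calls were made as follows, unless noted: active = NADPH fluorescence slope more negative than the mean of all samples by about 3 SD, 99.7% confidence; inactive = the rest.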

A short description of assay [1]: inhibitors of TNFa-induced NFkB p65 translocation, primary screen, imaging, HUVEC, MLSMR starter and 10KST1 sets (AID 438;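 active = inhibition above 20% together with a positive visual image hit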;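 also: compound added about 3h40 before a 20 min TNFalpha stimulation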;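 as to inhibition: signal is the nuclear over cytoplasmic p65 intensity ratio per well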). The note with it: HUVEC TNFa-induced p65 nuclear translocation; cell count: measured here: nuclei count (cytotoxicity indicator), at 2.08 µM; inhibition: at 2 µM, stronger effect = higher value, 0% TNFa-plus-vehicle, 100% no-TNFa wells.
Assay [2] is described as follows: inhibitors of mutant huntingtin aggregation, primary screen, imaging, exon1htt(103Q)mCFP cells, high-content imaging (AID 483;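 active = visual image review flags a hit and inhibition of aggregation exceeds 20%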;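 also: compound exposure lasted 3 days before fixation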;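 as to nuclei count: percent of the per-plate median nuclei count of sample wells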). The conditions noted are these: exon1htt(103Q)mCFP cell line, aggregate imaging, at 2 µM; inhibition of aggregation: stronger effect = higher value; nuclei count: measured here: cell count, toxicity.
Assay [3] can be described thus: inhibitors of E-selectin induction by TNFa, primary screen, imaging, HUVEC, immunofluorescence, MLSMR starter and 10KST1 sets (AID 487;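 active = visually confirmed hit in the image check and inhibition above 20%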;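 as to inhibition: signal is fraction of cell area covered by stained E-selectin grains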;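 as to nuclei count: 100% = median nuclei count of all wells on the same plate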). The note with it: HUVEC TNFalpha-induced E-selectin immunofluorescence imaging, at 2 µM; inhibition: stronger effect = higher value; nuclei count: measured here: cell number, toxicity.
The target of assay [4] is Voltage-gated potassium channel subunit beta-2 (Rattus norvegicus) (UniProt P62483). Kind of assay: KvBeta enzyme negative modulators, primary screen, biochemical, NADPH fluorescence (AID 622;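 active = fluorescence slope higher than the sample average by over 3 SD, cut at about -0.22 in these data, passing the limit was not always enough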;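 also: slope of raw intensity against log time taken from 70 to 1610 s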). The conditions noted are these: recombinant KvBeta, 4-cyanobenzaldehyde reduction, at 10 µM, stronger effect = higher value.
The target is the same in assay [5]. Kind of assay: KvBeta positive modulators, primary screen, biochemical, NADPH fluorescence (AID 623).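 Also: fluorescence intensity change per second fitted from 20 to 320 s.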 The note with it: Recombinant KvBeta, NADPH fluorescence decrease slope, 10 min; at 10 µM; stronger effect = lower value.
Assay [6] addresses Muscarinic acetylcholine receptor M4 (Homo sapiens) (UniProt P08173). Kind of assay: compounds altering M4/GIRK thallium flux, either direction, primary screen, M4 allosteric agonist project, cell-based, HEK293 M4/GIRK, BTC-AM (AID 625;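 active = fluorescence slope after compound addition differing from the mean of all tested samples at 99.7% confidence, mostly higher but some lower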;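 also: thallium influx through GIRK channels coupled to M4 in HEK293 cells with BTC-AM dye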). The conditions noted are these: at 10 µM, actives lie on both sides. In short, it runs like this:
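Material: M4/GIRK1/GIRK2 stable HEK293 cell line. Medium: pH 7.3 thallium assay buffer. Dosing: single compound concentration, 10 µM final. Schedule: 1 h dye loading, 2 min kinetic read. Measured by: kinetic fluorescence with BTC-AM dye. Read-out: post-addition slope, 15–24 s, of baseline-normalized fluorescence. Benchmarks: carbachol and DMSO controls.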

Assay [7] is described as follows: inhibitors of Sendai virus-induced IRF3 signaling, primary screen, TLR/RLR signaling modifier project, cell-based, Sendai virus stimulus, luciferase, 10K MLSCN set (AID 602276;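 active = inhibition at or above 50% at 10 µM; inactive = inhibition below 50%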;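 also: firefly luciferase from ISG56 promoter only with Renilla not read in this screen; 0% = Sendai virus plus DMSO and 100% = medium plus DMSO without virus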). The note with it: HEK293 RL24 IRF3 luciferase reporter, at 10 µM, stronger effect = higher value. A general note: Reporter assays use an easily measured gene product as a stand-in for the process of interest.

A short description of assay [8]: inhibitors of poly I:C-induced TLR3 signaling, primary screen, cell-based, poly I:C stimulus, luciferase, 10K MLSCN set (AID 602277;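 active = inhibition of the reporter signal at or above 50%; inactive = inhibition below 50%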). The conditions noted are these: HEK293-TLR3 RL24 IRF3 luciferase reporter, at 10 µM, stronger effect = higher value.

Chain of Muscarinic acetylcholine receptor M4 (Homo sapiens) (P08173 whole entry, looked up): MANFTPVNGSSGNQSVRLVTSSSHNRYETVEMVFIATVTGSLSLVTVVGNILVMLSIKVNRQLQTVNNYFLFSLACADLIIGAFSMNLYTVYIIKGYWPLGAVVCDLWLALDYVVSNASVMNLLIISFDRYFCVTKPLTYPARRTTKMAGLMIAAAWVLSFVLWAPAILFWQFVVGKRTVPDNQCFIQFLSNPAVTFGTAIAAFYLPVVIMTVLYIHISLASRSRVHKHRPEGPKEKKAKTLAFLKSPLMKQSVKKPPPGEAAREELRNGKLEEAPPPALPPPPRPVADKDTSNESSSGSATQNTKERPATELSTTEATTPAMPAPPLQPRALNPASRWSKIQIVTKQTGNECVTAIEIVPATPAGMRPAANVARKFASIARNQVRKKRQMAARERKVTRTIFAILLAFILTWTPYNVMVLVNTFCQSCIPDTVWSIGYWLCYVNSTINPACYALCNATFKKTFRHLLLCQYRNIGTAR
Chain of Voltage-gated potassium channel subunit beta-2 (Rattus norvegicus) (P62483 whole entry, looked up): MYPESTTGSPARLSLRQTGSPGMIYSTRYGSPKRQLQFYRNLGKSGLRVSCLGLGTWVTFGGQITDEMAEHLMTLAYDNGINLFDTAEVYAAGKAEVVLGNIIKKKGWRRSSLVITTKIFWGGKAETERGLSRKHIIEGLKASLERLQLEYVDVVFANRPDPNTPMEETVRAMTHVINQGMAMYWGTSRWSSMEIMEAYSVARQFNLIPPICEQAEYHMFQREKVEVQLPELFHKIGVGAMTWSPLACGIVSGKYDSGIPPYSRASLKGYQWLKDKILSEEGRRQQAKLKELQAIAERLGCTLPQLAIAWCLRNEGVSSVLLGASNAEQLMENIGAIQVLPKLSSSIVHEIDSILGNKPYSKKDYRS

Turning to `CCOc1ccc(C(=O)Nc2cc(C)on2)cc1OCC`, in assay [1], the cell count turned out to be 372. Besides, the inhibition (usually the change of the read-out against control, counted positive when it falls) in assay [1] is -2.3% (inactive); in assay [3] it was -61.3% (inactive); in assay [7], 11.5% (inactive); in assay [8], 7.31% (inactive). In assay [2], the inhibition of aggregation is -2.8% (inactive). In addition, the nuclei count in assay [2] worked out at 110%; in assay [3], 108%. The figures for the fluorescence slope in assay [4] and in assay [6] were -0.437 (inactive) and 0.00551 (inactive), respectively. In addition, in assay [5], the NADPH fluorescence slope is -5.8e-05 (inactive).
As for `O=C(Nc1nc(-c2ccc(S(=O)(=O)N3CCCCCC3)cc2)cs1)c1cccs1`, in assay [1], the cell count worked out at 368. In addition, the inhibition in assay [1] was 15% (inactive); in assay [3], -30.6% (inactive); in assay [7], 10.4% (inactive); in assay [8], 3.6% (inactive). Also, the inhibition of aggregation in assay [2] was -6.4% (inactive). Besides, the values for the nuclei count in assay [2] and in assay [3] were 115% and 122%, respectively. Besides, the fluorescence slope in assay [4] was -0.53 (inactive); in assay [6], 0.0134 (active). Besides, the NADPH fluorescence slope in assay [5] was -2.4e-05 (inactive).
Regarding `COc1ccc(C)cc1NC(=O)CNC(=O)Cn1ccc2ccccc2c1=O`, the cell count in assay [1] was found to be 730. Also, the inhibition in assay [1] is -14.1% (inactive); in assay [3], 21.2% (inactive); in assay [7], 25.5% (inactive); in assay [8], 20.3% (inactive). Further, the inhibition of aggregation in assay [2] was -10.4% (inactive). Besides, the nuclei count in assay [2] was 108%; in assay [3], 96.3%. In addition, the fluorescence slope is -0.461 (inactive) in assay [4] and 0.0048 (inactive) in assay [6]. In addition, the NADPH fluorescence slope in assay [5] is -2.5e-05 (inactive).
In the case of `Cc1cccc(NC(=O)CN(C)S(=O)(=O)c2ccccc2)n1`, in assay [1], the cell count was 536. The inhibition in assay [1] is -17.1% (inactive); in assay [3] it was -24.3% (inactive); in assay [7] it was 15% (inactive); in assay [8] it was 15.7% (inactive). For the same compound, the inhibition of aggregation in assay [2] is 2.2% (inactive). The nuclei count in assay [2] is 123%; in assay [3], 116%. In addition, the fluorescence slope in assay [4] was -0.44 (inactive); in assay [6] it was 0.00526 (inactive). In assay [5], the NADPH fluorescence slope was -7.5e-05 (inactive).
Take `CCn1c(SC)nc2c(c1=O)SC(C)C2` (centres undefined): the cell count in assay [1] was found to be 570. Also, the inhibition in assay [1] is -4.9% (inactive); in assay [3], -20.6% (inactive); in assay [7], 6.41% (inactive); in assay [8], 15.1% (inactive). Besides, in assay [2], the inhibition of aggregation is -5% (inactive). Besides, the values for the nuclei count in assay [2] and in assay [3] were 112% and 118%, respectively. The fluorescence slope is -0.432 (inactive) in assay [4] and 0.00648 (inactive) in assay [6]. Also, the NADPH fluorescence slope in assay [5] is -8.5e-05 (inactive).
`O=C(NCc1ccco1)C1CCN(S(=O)(=O)N2CCC3(CC2)OCCO3)CC1`: the cell count in assay [1] was found to be 358. The inhibition in assay [1] is 5.3% (inactive); in assay [3], 18% (inactive); in assay [7] it was 0.326% (inactive); in assay [8], 6.88% (inactive). In addition, the inhibition of aggregation in assay [2] was 28.1% (inactive). Besides, the values for the nuclei count in assay [2] and in assay [3] were 84.3% and 72.6%, respectively. The results for the fluorescence slope in assay [4] and in assay [6] were -0.317 (inactive) and 0.00611 (inactive), respectively. The NADPH fluorescence slope in assay [5] was -3.5e-05 (inactive).
As for `NC(=O)c1sc2nc(N3CCCCC3)c3c(c2c1N)CCCC3`, the cell count in assay [1] was found to be 369. The inhibition in assay [1] is 8.4% (inactive); in assay [3] it was 26.5% (inactive); in assay [7] it was 1.9% (inactive); in assay [8], 10.7% (inactive). The inhibition of aggregation in assay [2] was -12.2% (inactive). Besides, the nuclei count in assay [2] was determined as 118%; in assay [3] it was 111%. The fluorescence slope in assay [4] is 1.5e-14 (active); in assay [6], 0.00601 (inactive). In addition, in assay [5], the NADPH fluorescence slope was 0 (inactive).
In the case of `N#CC1=C(SCc2ccccc2)NC(=O)C(C#N)C12CCCC2` (centres undefined), in assay [1], the cell count was determined as 413. Further, the inhibition in assay [1] is 4% (inactive); in assay [3], -9.1% (inactive); in assay [7], 2.21% (inactive); in assay [8], -12.9% (inactive). The inhibition of aggregation in assay [2] was -2.9% (inactive). The nuclei count in assay [2] was determined as 116%; in assay [3], 86.6%. Further, the fluorescence slope is -0.426 (inactive) in assay [4] and 0.00517 (inactive) in assay [6]. Moreover, the NADPH fluorescence slope in assay [5] is 2e-05 (inactive).
As to `CCOC(=O)C1CCCN(C(=O)c2ccc3c(=O)n(CCOC)c(=S)[nH]c3c2)C1` (centres undefined), the cell count in assay [1] turned out to be 417. For the same compound, the inhibition in assay [1] was 3.9% (inactive); in assay [3], 20.2% (inactive); in assay [7] it was 6.16% (inactive); in assay [8], -7.26% (inactive). Further, the inhibition of aggregation in assay [2] is -2.5% (inactive). In addition, the nuclei count in assay [2] was 81.3%; in assay [3] it was 91.8%. Also, the values for the fluorescence slope in assay [4] and in assay [6] were -0.386 (inactive) and 0.00594 (inactive), respectively. Moreover, in assay [5], the NADPH fluorescence slope was -6.4e-05 (inactive).
On to `COc1cccc(CN(C(=O)c2cc3ccccc3oc2=O)C2CC2)c1`, for which, in assay [1], the cell count is 459. In addition, the inhibition in assay [1] is -6.2% (inactive); in assay [3] it was -52.3% (inactive); in assay [7], -43.3% (inactive); in assay [8], -136% (inactive). For the same compound, in assay [2], the inhibition of aggregation was -16% (inactive). In addition, the nuclei count worked out at 108% in assay [2] and 137% in assay [3]. The fluorescence slope is -0.51 (inactive) in assay [4] and 0.00464 (inactive) in assay [6]. In addition, the NADPH fluorescence slope in assay [5] was -2.3e-05 (inactive).
On to `c1ccc(-c2noc(-c3cccnc3)n2)nc1`, for which the cell count in assay [1] was found to be 359. Also, the inhibition in assay [1] is -2.1% (inactive); in assay [3], -85.3% (inactive); in assay [7] it was 0.927% (inactive); in assay [8] it was -38.1% (inactive). For the same compound, the inhibition of aggregation in assay [2] was 0.3% (inactive). Further, the nuclei count in assay [2] turned out to be 102%; in assay [3], 96.9%. For the same compound, the fluorescence slope in assay [4] was -0.575 (inactive); in assay [6] it was 0.00712 (inactive). Besides, in assay [5], the NADPH fluorescence slope was -4.4e-05 (inactive).
On to `CN(C=O)CP(=O)(O)CCN1CCCC1=O`, for which the cell count in assay [1] is 447. Besides, the inhibition was 7% (inactive) in assay [1], 27% (inactive) in assay [3], 14.6% (inactive) in assay [7] and 25.4% (inactive) in assay [8]. Further, in assay [2], the inhibition of aggregation was 19.4% (inactive). Also, the nuclei count is 90.6% in assay [2] and 106% in assay [3]. Also, the results for the fluorescence slope in assay [4] and in assay [6] were -0.589 (inactive) and 0.00412 (inactive), respectively. In addition, the NADPH fluorescence slope in assay [5] is -5.8e-05 (inactive).
Consider `O=C(Nc1ccccc1C(=O)N1CCOCC1)c1ccncc1`, for which the cell count in assay [1] is 389. In addition, the inhibition in assay [1] was 0.7% (inactive); in assay [3] it was -97.8% (inactive); in assay [7] it was 5.72% (inactive); in assay [8], 17.1% (inactive). Moreover, the inhibition of aggregation in assay [2] is 5.4% (inactive). Moreover, the nuclei count in assay [2] was 107%; in assay [3], 105%. In addition, the fluorescence slope is -0.579 (inactive) in assay [4] and 0.00647 (inactive) in assay [6]. Further, in assay [5], the NADPH fluorescence slope was -3.8e-05 (inactive).
Turning to `COC(=O)COc1ccc(C(=O)OC)cc1`, the cell count in assay [1] came out at 384. The inhibition in assay [1] was 5% (inactive); in assay [3], -33.2% (inactive); in assay [7] it was 6.44% (inactive); in assay [8] it was 10.8% (inactive). Further, the inhibition of aggregation in assay [2] is 9.9% (inactive). In addition, the nuclei count in assay [2] amounted to 100%; in assay [3] it was 102%. For the same compound, the results for the fluorescence slope in assay [4] and in assay [6] were -0.456 (inactive) and 0.00492 (inactive), respectively. The NADPH fluorescence slope in assay [5] is 1.1e-05 (inactive).
